What was measured:
[1] = target: T1, Aryl hydrocarbon receptor (Homo sapiens, UniProt P35869); assay: Activation of AhR in human HT29-Lucia cells expressing secreted Lucia luciferase reporter gene assessed as increase in receptor transactivation by measuring fold increase in reporter activity at 5 uM measured after 24 hrs by luciferase reporter gene assay relative to control; format: cell-based; conditions: HT-29, human, read-out: FC
T1 sequence (P35869 whole entry): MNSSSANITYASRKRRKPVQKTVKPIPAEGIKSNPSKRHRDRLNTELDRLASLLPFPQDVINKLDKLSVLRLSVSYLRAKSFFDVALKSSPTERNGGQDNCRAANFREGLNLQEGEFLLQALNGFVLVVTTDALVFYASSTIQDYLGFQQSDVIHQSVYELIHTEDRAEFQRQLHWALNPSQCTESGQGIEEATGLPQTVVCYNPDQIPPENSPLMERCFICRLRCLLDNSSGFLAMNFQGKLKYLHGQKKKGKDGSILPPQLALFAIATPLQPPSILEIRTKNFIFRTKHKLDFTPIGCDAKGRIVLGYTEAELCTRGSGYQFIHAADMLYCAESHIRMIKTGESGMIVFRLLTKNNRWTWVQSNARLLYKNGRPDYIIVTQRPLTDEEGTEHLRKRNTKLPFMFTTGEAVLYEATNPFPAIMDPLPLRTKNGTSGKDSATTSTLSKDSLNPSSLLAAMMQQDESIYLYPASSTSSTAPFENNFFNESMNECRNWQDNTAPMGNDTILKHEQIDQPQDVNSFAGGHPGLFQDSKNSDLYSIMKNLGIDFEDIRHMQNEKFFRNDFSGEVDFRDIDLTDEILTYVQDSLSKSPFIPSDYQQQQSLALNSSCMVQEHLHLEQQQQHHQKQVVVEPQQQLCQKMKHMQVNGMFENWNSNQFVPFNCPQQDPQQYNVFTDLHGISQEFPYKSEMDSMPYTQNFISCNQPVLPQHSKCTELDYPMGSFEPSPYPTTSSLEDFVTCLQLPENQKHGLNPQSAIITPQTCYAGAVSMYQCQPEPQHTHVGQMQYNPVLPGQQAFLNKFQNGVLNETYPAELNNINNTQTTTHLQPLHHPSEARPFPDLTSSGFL
Outline: (§1)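 HT29-Lucia cells (stable secreted Lucia luciferase reporter under a minimal promoter with the human CYP1A1 regulatory sequence, six DREs) were grown without antibiotics for 24 h before compound addition. At 24 and 48 h, supernatant was read by luminescence with QUANTI-Luc. Assays were run twice, and values are fold-change versus DMSO-treated cells. FICZ and CH223191 (5 μM) were included as controls.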

[2] = target: T1, Aryl hydrocarbon receptor; assay: Activation of AhR in human HT29-Lucia cells expressing secreted Lucia luciferase reporter gene assessed as increase in receptor transactivation by measuring fold increase in reporter activity at 5 uM measured after 48 hrs by luciferase reporter gene assay relative to control; format: cell-based; conditions: HT-29, human, read-out: FC; outline: as §1
A-431 = assay: Cytotoxicity against human A431 cells assessed as growth inhibition measured after 72 hrs by SRB assay; format: functional
Outline: (§2)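 Cancer lines were kept in DMEM with 10% FBS and glutamine at 37 °C, 5% CO2, and seeded at 2500–4000 cells per well in duplicate. Compound (from 40 mM DMSO stocks) was added 24 h after plating and left for 72 h. Cells were TCA-fixed, stained with SRB and read at 540 nm. GI50 came from an eight-point dose-response, using the change from day-0 optical density, with three to four independent replicates.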

[3] = Cytotoxicity against human MCF10A cells assessed as growth inhibition measured after 72 hrs by SRB assay; format: cell-based, MCF-10A
MIA PaCa-2 = assay: Cytotoxicity against human MIA cells assessed as growth inhibition measured after 72 hrs by SRB assay; format: functional; outline: as §2
NCI-H460 = assay: Cytotoxicity against human H460 cells assessed as growth inhibition measured after 72 hrs by SRB assay; format: functional; outline: as §2
BE(2)-C = assay: Cytotoxicity against human BE2C cells assessed as growth inhibition measured after 72 hrs by SRB assay; format: functional; outline: as §2
HT-29 = assay: Cytotoxicity against human HT29 cells assessed as growth inhibition measured after 72 hrs by SRB assay; format: functional; outline: as §2
[4] = Cytotoxicity against human SJG2 cells assessed as growth inhibition measured after 72 hrs by SRB assay; format: functional; conditions: SJ-G2; outline: as §2
DU-145 = assay: Cytotoxicity against human DU-145 cells assessed as growth inhibition measured after 72 hrs by SRB assay; format: functional; outline: as §2
[5] = Selectivity index, ratio of GI50 for human MCF10A cells to GI50 for human A2780 cells by SRB assay; format: toxicity; conditions: MCF10A cells versus A2780 cells, read-out: RatioGI50
Outline: (§3)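 Fold selectivity is the MCF10A GI50 divided by the cancer-line GI50. Each GI50 is from the 72 h SRB assay: eight-point dose-response, day-0 optical density baseline, three to four separate replicates.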

U-87 MG = assay: Cytotoxicity against human U87 cells assessed as growth inhibition measured after 72 hrs by SRB assay; format: functional, U-87MG ATCC; outline: as §2
A2780 = assay: Cytotoxicity against human A2780 cells assessed as growth inhibition measured after 72 hrs by SRB assay; format: functional; outline: as §2
MCF7 = assay: Cytotoxicity against human MCF-7 cells assessed as growth inhibition measured after 72 hrs by SRB assay; format: functional; outline: as §2
MDA-MB-468 = assay: Cytotoxicity against human MDA-MB-468 cells assessed as growth inhibition measured after 72 hrs by SRB assay; format: functional; outline: as §2
[6] = Selectivity index, ratio of GI50 for human MCF10A cells to GI50 for human T47D cells by SRB assay; format: toxicity; conditions: MCF10A cells versus T47D cells, read-out: RatioGI50; outline: as §3
[7] = Selectivity index, ratio of GI50 for human MCF10A cells to GI50 for human MDA-MB-468 cells by SRB assay; format: toxicity; conditions: MCF10A cells versus MDA-MB-468 cells, read-out: RatioGI50; outline: as §3
[8] = Selectivity index, ratio of GI50 for human MCF10A cells to GI50 for human MCF-7 cells by SRB assay; format: toxicity; conditions: MCF10A cells versus MCF-7 cells, read-out: RatioGI50; outline: as §3
CYP1A1 = target: T2, CYP1A1 (Homo sapiens, UniProt P35869); assay: Activation of AhR in human MDA-MB-468 cells assessed as fold increase in CYP1A1 mRNA expression at 5 uM measured after 8 hrs by qPCR assay relative to control; format: cell-based; conditions: read-out: FC
T2 sequence (P35869 whole entry): T1 sequence (P35869 whole entry)
Outline: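 MDA-MB-468 cells were exposed for 8 h, then total RNA was extracted. CYP1A1 was quantified by qPCR with β2M as reference: 95 °C for 5 min, then 40 cycles of 95 °C for 5 s and 60 °C for 10 s. Fold change was calculated by the comparative Ct method.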

[9] = target: T1, Aryl hydrocarbon receptor; assay: Activation of AhR in human HT29-Lucia cells expressing secreted Lucia luciferase reporter gene assessed as increase in receptor transactivation by measuring fold increase in reporter activity at 25 uM measured after 24 hrs by luciferase reporter gene assay relative to control; format: cell-based; conditions: HT-29, human, read-out: FC; outline: as §1
T47D = assay: Cytotoxicity against human T47D cells assessed as growth inhibition measured after 72 hrs by SRB assay; format: functional; outline: as §2
[10] = target: T1, Aryl hydrocarbon receptor; assay: Activation of AhR in human HT29-Lucia cells expressing secreted Lucia luciferase reporter gene assessed as increase in receptor transactivation by measuring fold increase in reporter activity at 25 uM measured after 48 hrs by luciferase reporter gene assay relative to control; format: cell-based; conditions: HT-29, human, read-out: FC; outline: as §1
[11] = Selectivity index, ratio of GI50 for human MCF10A cells to GI50 for human H460 cells by SRB assay; format: toxicity; conditions: MCF10A cells versus H460 cells, read-out: RatioGI50; outline: as §3

For `Cc1ccccc1/N=N/c1ccc(NC(=O)c2ccnn2C)c(C)c1`, the fold induction at 5 µM [1] was 0.69 and the fold induction at 5 µM [2] was 0.59.

In the case of `O=Cc1c2[nH]c3ccccc3c2cc2[nH]c3ccccc3c12`, the fold induction at 5 µM [1] is reported as 2.85 and the fold induction at 5 µM [2] is reported as 4.82.

For `N#C/C(=C\c1ccc(OCC(O)CNc2ccccc2)cc1)c1ccc(Cl)c(Cl)c1` (racemic), the GI50 (A-431) was 16 µM, the GI50 at 72 h [3] was 18 µM and the GI50 (MIA PaCa-2) was 17 µM. It also gave a GI50 (NCI-H460) of 14 µM, a GI50 (BE(2)-C) of 13 µM and a GI50 (HT-29) of 10 µM. It also gave a GI50 [4] of 18 µM, a GI50 (DU-145) of 22 µM and a selectivity ratio [5] of 4. It also gave a GI50 (U-87 MG) of 26 µM, a GI50 (A2780) of 4.4 µM and a GI50 (MCF7) of 13 µM.

`N#C/C(=C\c1ccc(OCC(O)CN2CCN(c3ccc(C#N)cc3)CC2)cc1)c1ccc(Cl)c(Cl)c1` (racemic) gave a GI50 (MDA-MB-468) of 6 µM, a GI50 (A-431) of 20 µM and a GI50 at 72 h [3] of 47 µM. For the same compound, the GI50 (MIA PaCa-2) was greater than 50 µM, the selectivity ratio [6] was 20 and the GI50 (NCI-H460) was greater than 50 µM. The selectivity ratio [7] was 7.8, the selectivity ratio [8] was 8.1 and the GI50 (BE(2)-C) was 31 µM. The GI50 (HT-29) was 50 µM, the GI50 [4] was greater than 50 µM and the fold induction at 8 h, 5 µM (CYP1A1) was 7.6. The GI50 (DU-145) was 17 µM, the fold induction at 25 µM [9] was 1.69 and the GI50 (T47D) was 2.3 µM. For the same compound, the GI50 (U-87 MG) was greater than 50 µM, the fold induction at 25 µM [10] was 1.84 and the GI50 (A2780) was 15 µM. For the same compound, the GI50 (MCF7) was 5.8 µM.

`CC(=O)N1CCN(CC(O)COc2ccc(/C=C(\C#N)c3ccc(Cl)c(Cl)c3)cc2)CC1` (racemic) gave a GI50 (MDA-MB-468) of 5.9 µM, a GI50 (A-431) of 10 µM and a GI50 at 72 h [3] of 16 µM. The GI50 (MIA PaCa-2) was 16 µM, the selectivity ratio [6] was 2.3 and the GI50 (NCI-H460) was 14 µM. The selectivity ratio [7] was 2.7, the selectivity ratio [8] was 3 and the GI50 (BE(2)-C) was 11 µM. It also gave a GI50 (HT-29) of 8.6 µM, a GI50 [4] of 13 µM and a GI50 (DU-145) of 15 µM. It also gave a GI50 (T47D) of 6.8 µM, a GI50 (U-87 MG) of 21 µM and a GI50 (A2780) of 6.9 µM. For the same compound, the GI50 (MCF7) was 5.3 µM.

For `N#C/C(=C\c1ccc(OCC(O)CN2CCN(c3ccc(Br)cc3)CC2)cc1)c1ccc(Cl)c(Cl)c1` (racemic), the GI50 (A-431) was greater than 50 µM, the GI50 at 72 h [3] was 49 µM and the GI50 (MIA PaCa-2) was 57 µM. It also gave a GI50 (NCI-H460) greater than 50 µM, a GI50 (BE(2)-C) of 40 µM and a GI50 (HT-29) of 16 µM. The GI50 [4] was 21 µM, the GI50 (DU-145) was 31 µM and the selectivity ratio [5] was 3.5. It also gave a GI50 (U-87 MG) greater than 50 µM, a GI50 (A2780) of 14 µM and a GI50 (MCF7) of 24 µM.

`N#C/C(=C\c1ccc(OCC(O)CN2CCN(c3ccccc3F)CC2)cc1)c1ccc(Cl)c(Cl)c1` (racemic) showed a GI50 (A-431) of 14 µM, a GI50 at 72 h [3] of 15 µM and a selectivity ratio [11] of 9.3. For the same compound, the GI50 (MIA PaCa-2) was 24 µM, the GI50 (NCI-H460) was 1.6 µM and the GI50 (BE(2)-C) was 21 µM. The GI50 (HT-29) was 5.4 µM, the GI50 [4] was 18 µM and the GI50 (DU-145) was 18 µM. The GI50 (U-87 MG) was 20 µM, the GI50 (A2780) was 17 µM and the GI50 (MCF7) was 11 µM.

Source: ChEMBL document CHEMBL4732034, “Amino alcohol acrylonitriles as broad spectrum and tumour selective cytotoxic agents” (RSC Med Chem, 2021)
